According to article PMC3728731 (Chemmedchem, 2013):
“And” between values parts separate entries of the source, which are not always exact repeats. Identical values can stand only once.

Columns and labels:
TbGSK3 [1] = biological target: T1, TbGSK3 (Trypanosoma brucei brucei, UniProt Q388M1); test: TbGSK3 radiometric Flashplate potency assay; format: biochemical; details: for IC50: IC50 TbGSK3, Flashplate, 1 μM ATP (<KM); for fold less active than 8 against TbGSK3: compared with compound 8
T1 sequence (Q388M1 1-352): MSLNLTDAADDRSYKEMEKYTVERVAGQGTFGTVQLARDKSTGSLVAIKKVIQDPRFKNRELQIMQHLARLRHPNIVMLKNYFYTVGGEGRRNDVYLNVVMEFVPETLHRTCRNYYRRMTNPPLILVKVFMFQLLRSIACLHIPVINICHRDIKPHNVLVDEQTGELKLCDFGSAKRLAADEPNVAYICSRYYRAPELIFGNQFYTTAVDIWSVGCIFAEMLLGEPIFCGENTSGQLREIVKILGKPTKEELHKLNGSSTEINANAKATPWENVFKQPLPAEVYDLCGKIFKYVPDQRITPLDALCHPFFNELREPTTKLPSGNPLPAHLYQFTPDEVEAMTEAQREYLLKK
Outline: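 Radiometric streptavidin Flashplate capture of biotinylated phosphoproduct. MBP-fused short TbGSK3 (2.5 nM), 1 μM biotinylated GSP2, 1 μM ATP plus 3.7 KBq [γ-³³P]ATP/well. 10-point titration, 30 μM–0.3 nM final, 1% DMSO. IC50 by four-parameter fit; ligand efficiency = [−RT ln(IC50)]/heavy-atom count.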

HsGSK3β = HsGSK3β (Homo sapiens, UniProt P49841); test: HsGSK3β radiometric Flashplate assay; format: biochemical
TbGSK3 [2] = biological target: T1, TbGSK3; test: Mechanism of inhibition of TbGSK3; format: biochemical; details: for mechanism of inhibition: versus ATP, saturating GSP2
Outline: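 Rates (CPM) measured at 10 test-compound concentrations × four ATP concentrations, GSP2 phosphopeptide saturating. Lineweaver–Burk plots examined for competitive, mixed or uncompetitive patterns; apparent K_i calculated.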

GSK3 = GSK3 (Homo sapiens, UniProt P49841); test: Mammalian kinase selectivity panel; format: biochemical; details: read-out: inhibition of GSK3
Outline: (§1)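 Run by the University of Dundee DSTT mammalian panel, which then held 76 kinases. Test compound screened in duplicate at 10 μM. Each kinase assayed with ATP below its apparent K_M for ATP.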

CDK2-Cyclin A = CDK2-Cyclin A (Homo sapiens, UniProt P24941); test: Mammalian kinase selectivity panel; format: biochemical; details: read-out: inhibition of CDK2
Outline: as §1

[3] = tested on: MRC5 (human lung fibroblast) cells; test: MRC5 proliferation assay; format: cell-based; details: T. brucei versus MRC5
Outline: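 MRC5 human lung fibroblasts, 2×10³ cells/well, grown in MEM with 10% foetal bovine serum. Test compound from 50 μM to 0.5 nM. Incubated 69 h at 37 °C, 5% CO₂. Resazurin added (50 μM final), then a further 4 h under the same conditions. Read by fluorescence.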

76 mammalian kinases = test: Mammalian kinase selectivity panel, whole panel; format: biochemical; details: 10 μM

HsGSK3β, sequence (P49841 whole entry): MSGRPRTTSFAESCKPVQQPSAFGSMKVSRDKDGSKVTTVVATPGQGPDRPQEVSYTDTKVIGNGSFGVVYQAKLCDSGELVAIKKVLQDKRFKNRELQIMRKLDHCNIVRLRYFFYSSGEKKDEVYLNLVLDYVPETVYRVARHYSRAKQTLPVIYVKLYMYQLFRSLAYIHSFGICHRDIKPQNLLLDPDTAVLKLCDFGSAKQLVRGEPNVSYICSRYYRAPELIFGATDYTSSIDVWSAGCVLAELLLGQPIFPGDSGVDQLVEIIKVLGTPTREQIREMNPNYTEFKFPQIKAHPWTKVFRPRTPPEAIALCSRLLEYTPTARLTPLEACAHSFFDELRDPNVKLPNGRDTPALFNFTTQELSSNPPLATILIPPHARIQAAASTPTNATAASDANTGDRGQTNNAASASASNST
GSK3, sequence (P49841 whole entry): as above

SMILES	IC50 (TbGSK3 [1])	IC50 (HsGSK3β) [nM]	fold less active than 8 against TbGSK3 (TbGSK3 [1])	other results
Nc1nc(Nc2ccccc2)sc1C(=O)c1cccc(Br)c1 [Compound 16, (4-Amino-2-(phenylamino)thiazol-5-yl)(3-bromophenyl)methanone]	100 nM	5	–	–
Nc1nc(NCCc2ccccc2)sc1C(=O)c1ccccc1 [Compound 21, (4-Amino-2-(phenethylamino)thiazol-5-yl)(phenyl)methanone]	500 nM	3	–	–
Nc1nc(NCC2CCCCC2)sc1C(=O)c1ccccc1 [Compound 20, (4-Amino-2-((cyclohexylmethyl)amino)thiazol-5-yl)(phenyl)methanone]	700 nM	20	–	–
Nc1nc(NC2CCCCC2)sc1C(=O)c1ccccc1 [Compound 19, (4-Amino-2-(cyclohexylamino)thiazol-5-yl)(phenyl)methanone]	190 nM and 200 nM	2	sixfold	Ki (TbGSK3 [2]): 250 ± 30 nM; mechanism of inhibition (TbGSK3 [2]): ATP-competitive
COc1cccc(OC)c1C(=O)c1sc(Nc2ccccc2)nc1N [Compound 15, (4-Amino-2-(phenylamino)thiazol-5-yl)(2,6-dimethoxyphenyl)methanone]	400 nM	2000	–	fold less active than 14 against TbGSK3 (TbGSK3 [1]; compared with compound 14): over 10 fold
Cc1ccc(Nc2nc(N)c(C(=O)c3ccccc3)s2)cc1C [Compound 18, (4-Amino-2-((3,4-dimethylphenyl)amino)thiazol-5-yl)(phenyl)methanone]	60 nM	2	–	–
Nc1nc(Nc2ccccc2)sc1C(=O)c1c(F)cccc1F [Compound 14, (4-Amino-2-(phenylamino)thiazol-5-yl)(2,6-difluorophenyl)methanone]	20 nM	5	–	Ki (TbGSK3 [2]): 50 ± 10 nM; mechanism of inhibition (TbGSK3 [2]): ATP-competitive
Cc1cccc(C)c1Nc1nc(N)c(C(=O)c2ccccc2)s1 [Compound 17, (4-Amino-2-((2,6-dimethylphenyl)amino)thiazol-5-yl)(phenyl)methanone]	200 nM	200	approximately 10 fold	–
CC(C)(C)C(=O)c1sc(NC2CCCCC2)nc1N [Compound 22, 1-(4-Amino-2-(cyclohexylamino)thiazol-5-yl)-2,2-dimethylpropan-1-one]	12000 nM	–	~300 fold	inhibition at 10 µM (GSK3): > 70%; inhibition at 10 µM (CDK2-Cyclin A): > 70%; selectivity over the human MRC5 cell line [3]: > 150 fold; kinases of the panel inhibited at the >90 % level (76 mammalian kinases): did not inhibit any kinase at the >90 % level
